Assay results taken from ChEMBL document CHEMBL1134785, “Synthesis and biological evaluation of prostaglandin-F alkylphosphinic acid derivatives as bone anabolic agents for the treatment of osteoporosis” (J Med Chem, 2001).

Experiments:
Rattus norvegicus [1] = assay: Bone Volume /Tissue Volume (%)measured using micro Computed Tomography(CT) after a dose of 6000 ug/kg in Vertebral Bone; type: functional
Method in brief: (§1)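 Micro-CT of the fifth lumbar vertebra, measuring cancellous bone volume and architecture. Rats were 6 months old, OVX 60 days before treatment, then dosed daily for 60 days. Test-agent doses were 10–3000 µg/kg, given as a once-daily subcutaneous injection; 6 mg/kg/day was given to the positive-control group. Groups were compared with vehicle by ANOVA plus LSD test.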

Rattus norvegicus [2] = assay: Mineral surface/bone surface measured Histomorphometrically after a dose of 6000 ug/kg in proximal tibial metaphysis; type: functional
Method in brief: (§2)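 Positive-control arm: rats ovariectomized at six months, then from day 60 given PGE2 at 6 mg/kg/day for 60 days. Labels were xylenol orange 90 mg/kg before treatment and calcein 10 mg/kg 14 and 4 days before sacrifice. The tibia was read by fluorescent-light histomorphometry; metaphysis region 1–4 mm distal to the growth plate junction.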

Rattus norvegicus [3] = assay: Bone Formation rate/bone measured Histomorphometrically after a dose of 6000 ug/kg in proximal tibial metaphysis; type: functional
Method in brief: (§3)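 Proximal tibial metaphysis, 1 to 4 mm distal to the growth plate–metaphyseal junction, assessed by histomorphometry in 6-month-old female rats. Rats were ovariectomized (OVX) 60 days before dosing, then given daily injections for 60 days. Fluorochrome labels were xylenol orange 90 mg/kg before treatment and calcein 10 mg/kg at 14 and 4 days before sacrifice. Groups were compared with vehicle by ANOVA plus LSD test.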

Rattus norvegicus [4] = assay: Bone Formation rate/tissue vol measured Histomorphometrically after a does of 6000 ug/kg in proximal tibial metaphysis; type: functional; method in brief: as §3
Rattus norvegicus [5] = assay: Bone Volume /Tissue Volume (%)measured Histomorphometrically after a dose of 6000 ug/kg in proximal tibial metaphysis; type: functional; method in brief: as §3
Rattus norvegicus [6] = assay: Derived trabecular no measured using micro Computed Tomography(CT) after a dose of 6000 ug/kg in Vertebral Bone; type: functional, Trabecula; method in brief: as §1
Rattus norvegicus [7] = assay: Derived trabecular thickness measured using micro Computed Tomography(CT) after a dose of 6000 ug/kg in Vertebral Bone; type: functional, Trabecula; method in brief: as §1
Rattus norvegicus [8] = assay: Directly measured thickness measured using micro Computed Tomography(CT) after a dose of 6000 ug/kg in Vertebral Bone; type: functional; method in brief: as §1
Rattus norvegicus [9] = assay: Connectivity density measured using micro Computed Tomography(CT) after a dose of 6000 ug/kg in Vertebral Bone; type: functional; method in brief: as §1
Rattus norvegicus [10] = assay: Endosteal eroded surface measured Histomorphometrically after a dose of 6000 ug/kg in Tibial Diaphysis; type: functional
Method in brief: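 Tibial histomorphometry in 6-month-old rats, OVX 60 days before treatment, then daily injection for 60 days. Vehicle was acetate-buffered saline with methylcellulose and polyoxyethylenesorbitan monooleate. Rats received xylenol orange 90 mg/kg before treatment and calcein 10 mg/kg at 14 and 4 days pre-sacrifice. Rats were killed by cardiac puncture under ketamine/xylazine. Groups were compared with vehicle by ANOVA plus LSD test.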

Rattus norvegicus [11] = assay: Mineralizing apposition measured Histomorphometrically after a dose of 6000 ug/kg in […]; type: functional
Rattus norvegicus [12] = assay: Endosteal mineralizing surface measured Histomorphometrically after a does of 6000 ug/kg in Tibial Diaphysis; type: functional
Rattus norvegicus [13] = assay: Mineral apposition measured Histomorphometrically after a dose of 6000 ug/kg in proximal tibial metaphysis; type: functional; method in brief: as §2
Rattus norvegicus [14] = assay: Marrow area measured Histomorphometrically after a dose of 6000 ug/kg in Tibial Diaphysis; type: functional
Rattus norvegicus [15] = assay: Periosteal mineralizing surface measured Histomorphometrically after a does of 6000 ug/kg in Tibial Diaphysis; type: functional
Method in brief: (§4)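 A positive-control group of ovariectomized rats was injected daily at 6 mg/kg/day for 60 days, starting 60 days after surgery. Xylenol orange (90 mg/kg) was given before treatment and calcein (10 mg/kg) 14 and 4 days before sacrifice. Tibiae were read by fluorescent-light histomorphometry.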

Rattus norvegicus [16] = assay: Trabecular no measured Histomorphometrically after a dose of 6000 ug/kg in proximal tibial metaphysis; type: functional, Trabecula
Method in brief: (§5)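 A positive-control group of ovariectomized rats was injected daily at 6 mg/kg/day for 60 days, beginning 60 days post-surgery. Fluorochrome labels were xylenol orange (90 mg/kg) before treatment and calcein (10 mg/kg) 14 and 4 days before sacrifice. Histomorphometry covered the proximal tibial metaphysis 1-4 mm below the growth plate-metaphyseal junction.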

Rattus norvegicus [17] = assay: Trabecular thickness measured Histomorphometrically after a dose of 6000 ug/kg in proximal tibial metaphysis; type: functional, Trabecula; method in brief: as §5
Rattus norvegicus [18] = assay: Tissue area measured Histomorphometrically after a dose of 6000 ug/kg in Tibial Diaphysis; type: functional; method in brief: as §4

For `CCCCC[C@H](O)/C=C/[C@H]1[C@H](O)CC(=O)[C@@H]1C/C=C\CCCC(=O)O` [DINOPROSTONE], the Activity (Rattus norvegicus [1]) was 43.79%, the Activity (Rattus norvegicus [2]) was 36.23% and the Activity (Rattus norvegicus [3]) was 394.7%. The Activity (Rattus norvegicus [4]) was 45.62%, the Activity (Rattus norvegicus [5]) was 11.65% and the Derived trabecular number (Rattus norvegicus [6]) was 4.6 1/mm. It also gave a Derived trabecular thickness (Rattus norvegicus [7]) of 95.1 µm, a Directly measured thickness (Rattus norvegicus [8]) of 149 µm and a Connectivity density (Rattus norvegicus [9]) of 47.81 mm**-3. It also gave an Endosteal eroded surface (Rattus norvegicus [10]) of 0.79%, a Mineralizing apposition rate (Rattus norvegicus [11]) of 1.33 µm/day and an Endosteal mineralizing surface (Rattus norvegicus [12]) of 61.22%. It also gave a Mineral apposition rate (Rattus norvegicus [13]) of 1.19 µm/day, a Marrow area (Rattus norvegicus [14]) of 0.76 mm and a Periosteal mineralizing surface (Rattus norvegicus [15]) of 58.37%. It also gave a Trabecular no. (Rattus norvegicus [16]) of 1.76, a Trabecular thickness (Rattus norvegicus [17]) of 66.14 and a Tissue area (Rattus norvegicus [18]) of 5.22 mm.
